# Measurements: ChEMBL document CHEMBL4340532, “Design, synthesis, and biological evaluation of novel 2'-deoxy-2'-fluoro-2'-C-methyl 8-azanebularine derivatives as potent anti-HBV agents” (Bioorg Med Chem Lett, 2019)
# Assays:
# [1] = test system: Hepatitis B virus; test: Antiviral activity against lamivudine-resistant Hepatitis B virus harboring L180M/M204V mutant infected in human HepG2.2.15 cells assessed as inhibition of extracellular HBV DNA replication at 10 uM measured on day 3 by FQ-PCR analysis relative to control; assay type: functional; settings: HepG2.2.15, 72 h
# In short: (§1)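 Lamivudine-resistant cell line transfected with the L180M/M204V mutant, exposed to 10, 20 or 40 µM for 3, 6 or 9 days. Intracellular and extracellular HBV DNA levels measured.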
# [2] = test system: Hepatitis B virus; test: Antiviral activity against Hepatitis B virus infected in human HepG2.2.15 cells assessed as inhibition of HBsAg secretion at 20 uM supplemented with fresh medium containing compound every 3 days for 6 days and measured on day 9 by ELISA relative to control; assay type: functional
# In short: (§2)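 HepG2.2.15 cells were exposed to compound for up to 9 days. The initial screen used 20 µM for 9 days, with lamivudine (20 µM) as positive control. Follow-up used 10, 20 or 40 µM sampled at days 3, 6 and 9. HBsAg and HBeAg were quantified in culture supernatant by ELISA and compared with a no-drug control. Results are mean ± SD of three experiments.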
# [3] = test system: HepG2 cells (Homo sapiens); test: Cytotoxicity against human HepG2 cells at 40 uM supplemented with fresh medium containing compound every 3 days for 9 days measured post-last dose
# [4] = test system: Hepatitis B virus; test: (§3) Antiviral activity against Hepatitis B virus infected in human HepG2.2.15 cells assessed as inhibition of intracellular HBV DNA replication at 10 uM supplemented with fresh medium containing compound every 3 days for 6 days measured post-last dose by FQ-PCR analysis relative to control; assay type: functional
# In short: (§4)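 HepG2.2.15 cultures were treated at 10, 20 or 40 µM for 3, 6 and 9 days. Both intracellular and extracellular HBV DNA levels were then determined and compared with untreated cells.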
# [5] = test system: Hepatitis B virus; test: as §3, with “against lamivudine-resistant” for “against”, “virus harboring L180M/M204V mutant” for “virus”, “extracellular” for “intracellular”, “9” for “6”; assay type: functional; in short: as §1
# [6] = test system: Hepatitis B virus; test: as §3, with “against lamivudine-resistant” for “against”, “virus harboring L180M/M204V mutant” for “virus”, “9” for “6”; assay type: functional; in short: as §1
# [7] = test system: Hepatitis B virus; test: Antiviral activity against Hepatitis B virus infected in human HepG2.2.15 cells assessed as inhibition of HBeAg secretion at 20 uM supplemented with fresh medium containing compound every 3 days for 6 days and measured on day 9 by ELISA relative to control; assay type: functional; in short: as §2
# [8] = test system: Hepatitis B virus; test: (§5) Antiviral activity against Hepatitis B virus infected in human HepG2.2.15 cells assessed as inhibition of extracellular HBV DNA replication at 40 uM supplemented with fresh medium containing compound every 3 days for 6 days measured post-last dose by FQ-PCR analysis relative to control; assay type: functional; in short: as §4
# [9] = test system: Hepatitis B virus; test: as §3, with “against lamivudine-resistant” for “against”, “virus harboring L180M/M204V mutant” for “virus”, “40” for “10”; assay type: functional; in short: as §1
# [10] = test system: Hepatitis B virus; test: Antiviral activity against Hepatitis B virus infected in human HepG2.2.15 cells assessed as inhibition of intracellular HBV DNA replication at 40 uM supplemented with fresh medium containing compound every 3 days for 6 days measured post-last dose by FQ-PCR analysis relative to control; assay type: functional
# In short: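 HepG2.2.15 cells exposed to 10, 20 or 40 µM for 3, 6 or 9 days; intracellular and extracellular HBV DNA levels measured.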
# [11] = test system: Hepatitis B virus; test: as §3, with “against lamivudine-resistant” for “against”, “virus harboring L180M/M204V mutant” for “virus”, “20” for “10”; assay type: functional; in short: as §1
# [12] = test system: Hepatitis B virus; test: Antiviral activity against lamivudine-resistant Hepatitis B virus harboring L180M/M204V mutant infected in human HepG2.2.15 cells assessed as inhibition of intracellular HBV DNA replication at 20 uM measured on day 3 by FQ-PCR analysis relative to control; assay type: functional; settings: HepG2.2.15, 72 h; in short: as §1
# [13] = test system: Hepatitis B virus; test: (§6) Antiviral activity against Hepatitis B virus infected in human HepG2.2.15 cells assessed as inhibition of intracellular HBV DNA replication at 40 uM supplemented with fresh medium containing compound every 3 days for 9 days measured post-last dose by FQ-PCR analysis relative to control; assay type: functional; in short: as §4
# [14] = test system: Hepatitis B virus; test: Antiviral activity against Hepatitis B virus infected in human HepG2.2.15 cells assessed as inhibition of intracellular HBV DNA replication at 20 uM supplemented with fresh medium containing compound every 3 days for 6 days measured post-last dose by FQ-PCR analysis relative to control; assay type: functional; in short: as §4
# [15] = test system: Hepatitis B virus; test: (§7) Antiviral activity against Hepatitis B virus infected in human HepG2.2.15 cells assessed as inhibition of extracellular HBV DNA replication at 10 uM supplemented with fresh medium containing compound every 3 days for 9 days measured post-last dose by FQ-PCR analysis relative to control; assay type: functional; in short: as §4
# [16] = test system: Hepatitis B virus; test: Antiviral activity against Hepatitis B virus infected in human HepG2.2.15 cells assessed as inhibition of intracellular HBV DNA replication at 10 uM supplemented with fresh medium containing compound every 3 days for 9 days measured post-last dose by FQ-PCR analysis relative to control; assay type: functional; in short: as §4
# [17] = test system: Hepatitis B virus; test: Antiviral activity against lamivudine-resistant Hepatitis B virus harboring L180M/M204V mutant infected in human HepG2.2.15 cells assessed as inhibition of extracellular HBV DNA replication at 20 uM measured on day 3 by FQ-PCR analysis relative to control; assay type: functional; settings: HepG2.2.15, 72 h; in short: as §1
# [18] = test system: Hepatitis B virus; test: as §5, with “against lamivudine-resistant” for “against”, “virus harboring L180M/M204V mutant” for “virus”, “9” for “6”; assay type: functional; in short: as §1
# [19] = test system: Hepatitis B virus; test: as §6, with “against lamivudine-resistant” for “against”, “virus harboring L180M/M204V mutant” for “virus”, “20” for “40”; assay type: functional; in short: as §1
# [20] = test system: Hepatitis B virus; test: as §5, with “against lamivudine-resistant” for “against”, “virus harboring L180M/M204V mutant” for “virus”, “20” for “40”; assay type: functional; in short: as §1
# [21] = test system: Hepatitis B virus; test: as §7, with “against lamivudine-resistant” for “against”, “virus harboring L180M/M204V mutant” for “virus”, “20” for “10”; assay type: functional; in short: as §1
structure (smiles),measurement,setting,value
C[C@@]1(F)[C@H](O)[C@@H](CO)O[C@H]1n1nnc2c(Nc3ccc(Cl)cc3F)ncnc21,inhibition at 10 µM,[1],11%
same,inhibition (INH),[2],39.7%
same,inhibition (INH),[3],7.7%
same,inhibition (INH),[4],31.8%
same,inhibition (INH),[5],32.1%
same,inhibition (INH),[6],36.6%
same,inhibition (INH),[7],31.6%
same,inhibition (INH),[8],68.9%
same,inhibition (INH),[9],66.3%
same,inhibition (INH),[10],65.2%
same,inhibition (INH),[11],41.6%
same,inhibition at 20 µM,[12],17.5%
same,inhibition (INH),[13],80.2%
same,inhibition (INH),[14],47%
same,inhibition (INH),[15],36.9%
same,inhibition (INH),[16],44.2%
same,inhibition at 20 µM,[17],35.6%
same,inhibition (INH),[18],83.6%
same,inhibition (INH),[19],65.2%
same,inhibition (INH),[20],49.5%
same,inhibition (INH),[21],61.4%
